Reference: ChEMBL document CHEMBL1121478, “Potential prophylactic antitumor activity of retinylidene 1,3-diketones” (1980)
Calls of active or inactive are those of the source. The rule behind the calls is not given here.

Experiments:
Cricetinae gen. sp. [1] = experiment: Compound is evaluated for its intrinsic ability to control epithelial cell differentiation by retinoids in hamster tracheal organ culture; type: functional, Trachea
Summary of the method: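 Hamster trachea organ cultures (procedure from earlier reports). Retinoids tested at 10^-8, 10^-9 and 10^-10 M. Potency given as ED50.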

Cricetinae gen. sp. [2] = experiment: Compound is evaluated for its intrinsic ability to control epithelial cell differentiation by retinoids in hamster tracheal organ culture at 10e -8M; IA = inactive(16/17) 16 cultures were inactive out of 17; type: functional, organism-based; details: Trachea
Cricetinae gen. sp. [3] = experiment: Compound is evaluated for its intrinsic ability to control epithelial cell differentiation by retinoids in hamster tracheal organ culture at 10e -10M; IA = inactive(9/12) 9 were inactive out of 12; type: functional, organism-based; details: Trachea
Cricetinae gen. sp. [4] = experiment: Compound is evaluated for its intrinsic ability to control epithelial cell differentiation by retinoids in hamster tracheal organ culture at 10e -9M; IA =inactive(8/15) 8 were inactive out of 15; type: functional, organism-based; details: Trachea
Cricetinae gen. sp. [5] = experiment: Compound is evaluated for its intrinsic ability to control epithelial cell differentiation by retinoids in hamster tracheal organ culture at 10e-9 M; IA = inactive(14/16) 14 were inactive out of 16; type: functional, organism-based; details: Trachea
Cricetinae gen. sp. [6] = experiment: Compound is evaluated for its intrinsic ability to control epithelial cell differentiation by retinoids in hamster tracheal organ culture at 10e-8 M; IA = inactive(9/12) 9 were inactive out of 12; type: functional, organism-based; details: Trachea
Cricetinae gen. sp. [7] = experiment: Compound is evaluated for its intrinsic ability to control epithelial cell differentiation by retinoids in hamster tracheal organ culture at 10e-8 M; act = active(4 cultures were active out of 5); type: functional, organism-based; details: Trachea
Cricetinae gen. sp. [8] = experiment: Compound is evaluated for its intrinsic ability to control epithelial cell differentiation by retinoids in hamster tracheal organ culture at 10e -9M; IA = inactive(7 cultures were inactive out of 7); type: functional, organism-based; details: Trachea
Cricetinae gen. sp. [9] = experiment: Compound is evaluated for its intrinsic ability to control epithelial cell differentiation by retinoids in hamster tracheal organ culture at 10e-9 M; IA = inactive(3/4) 3 were inactive out of 4; type: functional, organism-based; details: Trachea
Cricetinae gen. sp. [10] = experiment: Compound is evaluated for its intrinsic ability to control epithelial cell differentiation by retinoids in hamster tracheal organ culture at 10e -8M; IA = inactive( 6 cultures were inactive out of 7); type: functional, organism-based; details: Trachea
Cricetinae gen. sp. [11] = experiment: Compound is evaluated for its intrinsic ability to control epithelial cell differentiation by retinoids in hamster tracheal organ culture at 10e-9 M; IA = inactive(12/16) 12 were inactive out of 16; type: functional, organism-based; details: Trachea

Compound	TOC ED50 (Cricetinae gen. sp. [1]) [nM]	other results
CC1=C(/C=C/C(C)=C/C=C/C(C)=C/C=C2C(=O)CC(c3ccc(C(F)(F)F)cc3)CC2=O)C(C)(C)CCC1 (configuration not stated)	0.1	–
CC1=C(/C=C/C(C)=C/C=C/C(C)=C/C=C2C(=O)CCC2=O)C(C)(C)CCC1	–	TOC ED50 (Cricetinae gen. sp. [2]): inactive
CC1=C(/C=C/C(C)=C/C=C/C(C)=C/C=C2C(=O)CCCCCCC2=O)C(C)(C)CCC1	0.24	–
CC1=C(/C=C/C(C)=C/C=C/C(C)=C/C=C2C(=O)CC(C(C)C)CC2=O)C(C)(C)CCC1 (configuration not stated)	0.21	–
COc1ccc(C2CC(=O)C(=C/C=C(C)/C=C/C=C(C)/C=C/C3=C(C)CCCC3(C)C)C(=O)C2)cc1 (configuration not stated)	0.18	–
CC1=C(/C=C/C(C)=C/C=C/C(C)=C/C=C2C(=O)C(C(C)(C)C)CC(C(C)(C)C)C2=O)C(C)(C)CCC1 (configuration not stated)	–	TOC ED50 (Cricetinae gen. sp. [3]): inactive; TOC ED50 (Cricetinae gen. sp. [4]): inactive
2-[3,7-Dimethyl-9-(2,6,6-trimethyl-cyclohex-1-enyl)-nona-2,4,6,8-tetraenylidene]-[3]ferrocenophane-1,3-dione	–	TOC ED50 (Cricetinae gen. sp. [5]): inactive
CC1=C(/C=C/C(C)=C/C=C/C(C)=C/C=C2C(=O)CC(C)CC2=O)C(C)(C)CCC1 (configuration not stated)	0.8	–
CC1=C(/C=C/C(C)=C/C=C/C(C)=C/C=C2C(=O)c3ccccc3C2=O)C(C)(C)CCC1	–	TOC ED50 (Cricetinae gen. sp. [6]): inactive
CC(=O)C(=C/C=C(C)/C=C/C=C(C)/C=C/C1=C(C)CCCC1(C)C)C(C)=O	1.8	–
CC1=C(/C=C/C(C)=C/C=C/C(C)=C/C=C2C(=O)CCCC2=O)C(C)(C)CCC1	0.11	–
CCC1CC(=O)C(=C/C=C(C)/C=C/C=C(C)/C=C/C2=C(C)CCCC2(C)C)C(=O)C1 (configuration not stated)	0.36	–
CC1=C(/C=C/C(C)=C/C=C/C(C)=C/C=C2C(=O)CC(c3ccccc3)CC2=O)C(C)(C)CCC1 (configuration not stated)	0.1	–
CCC(=O)C(=C/C=C(C)/C=C/C=C(C)/C=C/C1=C(C)CCCC1(C)C)C(=O)CC	–	TOC ED50 (Cricetinae gen. sp. [7]): Active; TOC ED50 (Cricetinae gen. sp. [8]): inactive
CC1=C(/C=C/C(C)=C/C=C/C(C)=C/C=C2C(=O)CC(C)(C)CC2=O)C(C)(C)CCC1	0.24	–
CC1=C(/C=C/C(C)=C/C=C/C(C)=C/C=C2C(=O)CCCCCC2=O)C(C)(C)CCC1	0.22	–
CC1=C(/C=C/C(C)=C/C=C/C(C)=C/C=C2C(=O)C=CC2=O)C(C)(C)CCC1	–	TOC ED50 (Cricetinae gen. sp. [9]): inactive
CCCC(=O)C(=C/C=C(C)/C=C/C=C(C)/C=C/C1=C(C)CCCC1(C)C)C(=O)CCC	–	TOC ED50 (Cricetinae gen. sp. [10]): inactive
CC1=C(/C=C/C(C)=C/C=C/C(C)=C/C=C2C(=O)CCCCC2=O)C(C)(C)CCC1	0.38	–
CC1=C(/C=C/C(C)=C/C=C/C(C)=C/C=C2C(=O)CCCCCCCCCCCC2=O)C(C)(C)CCC1	–	TOC ED50 (Cricetinae gen. sp. [11]): inactive
